In ChEMBL document CHEMBL4842360, “Discovery of a Bicyclic Peptidyl Pan-Ras Inhibitor” (J Med Chem, 2021):
The source made the active and inactive calls. No cut-off for these calls is given here. Numbered stars: 1 amine (or outer) side, 2 acyl side, 3 side chain; on linkers, the order of the positions; unused ones are H or OH. Bridge positions count the residues as written; N and C are the ends. Square brackets hold non-standard residues; d marks the D form. Peptide text beside a SMILES is read from it. Trimesoyl = O=C(c1cc(C(=O)[*:2])cc(C(=O)[*:3])c1)[*:1]; d2Nal = N[C@H](Cc1ccc2ccccc2c1)C(=O)O; Phg = N[C@H](C(=O)O)c1ccccc1; Orn = NCCC[C@H](N)C(=O)O; Dap = NC[C@H](N)C(=O)O

Legend:
[1] = molecular target: Albumin (Bos taurus, UniProt P02769); assay: Binding affinity to bovine serum albumin; type: ADME
Sequence of Albumin (P02769 whole entry): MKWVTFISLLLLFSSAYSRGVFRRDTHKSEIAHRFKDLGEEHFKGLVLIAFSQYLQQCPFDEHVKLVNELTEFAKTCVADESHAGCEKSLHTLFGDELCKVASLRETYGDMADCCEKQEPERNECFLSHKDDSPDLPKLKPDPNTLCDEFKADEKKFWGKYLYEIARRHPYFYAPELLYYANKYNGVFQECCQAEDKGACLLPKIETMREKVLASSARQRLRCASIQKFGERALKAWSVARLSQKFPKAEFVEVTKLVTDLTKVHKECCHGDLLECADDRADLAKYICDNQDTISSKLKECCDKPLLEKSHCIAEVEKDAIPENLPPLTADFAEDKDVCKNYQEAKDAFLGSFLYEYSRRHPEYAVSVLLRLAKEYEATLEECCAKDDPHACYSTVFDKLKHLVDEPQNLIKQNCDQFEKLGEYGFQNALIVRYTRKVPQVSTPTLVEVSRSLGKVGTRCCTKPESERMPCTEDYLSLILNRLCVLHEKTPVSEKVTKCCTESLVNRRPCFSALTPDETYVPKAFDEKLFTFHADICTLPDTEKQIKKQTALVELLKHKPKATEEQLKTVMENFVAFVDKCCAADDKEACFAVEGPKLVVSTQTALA
Summary of the method: (§1)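 Fluorescein-labeled peptide (100 nM) incubated 1 h at RT with varying concentrations of control protein (BSA, GST-RBD, PNP, PTP1B or MDM2). KD derived from fluorescence polarization titration curves.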

[2] = molecular target: T1, Tyrosine-protein phosphatase non-receptor type 1 (Homo sapiens) (UniProt P18031); assay: Binding affinity to PTP1B (unknown origin); summary of the method: as §1
T1 sequence (whole entry): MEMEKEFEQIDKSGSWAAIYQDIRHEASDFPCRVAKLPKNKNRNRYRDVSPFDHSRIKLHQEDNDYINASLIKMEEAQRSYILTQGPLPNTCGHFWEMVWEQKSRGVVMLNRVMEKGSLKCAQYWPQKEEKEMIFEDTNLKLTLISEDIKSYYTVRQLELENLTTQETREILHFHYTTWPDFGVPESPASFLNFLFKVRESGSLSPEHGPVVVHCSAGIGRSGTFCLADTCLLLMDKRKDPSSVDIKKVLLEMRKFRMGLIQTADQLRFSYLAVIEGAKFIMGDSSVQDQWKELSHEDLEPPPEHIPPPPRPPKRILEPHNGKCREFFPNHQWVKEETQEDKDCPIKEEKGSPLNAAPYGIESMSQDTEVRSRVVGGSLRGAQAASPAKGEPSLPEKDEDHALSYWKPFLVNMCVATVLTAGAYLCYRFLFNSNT

[3] = Drug distribution in human NCI-H358 cells assessed as fluorescent puncta in cytoplasmic region at 5 uM incubated for 2 hrs by live-cell confocal microscopy; type: ADME, cell-based; details: nci-h358, 2 h
Summary of the method: (§2)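 HeLa, H358 or A549 cells treated with 5 μM fluorescein-labeled peptide for 2 h, then imaged by live-cell confocal microscopy for intracellular fluorescence pattern.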

[4] = Drug distribution in human A549 cells assessed as diffuse fluorescence throughout the entire cell volume at 5 uM incubated for 2 hrs by live-cell confocal microscopy; type: ADME, cell-based; details: a549, 2 h; summary of the method: as §2
[5] = Drug distribution in human NCI-H358 cells assessed as accumulation in plasma membrane at 5 uM incubated for 2 hrs by live-cell confocal microscopy; type: ADME, cell membranes; details: nci-h358, 2 h; summary of the method: as §2
[6] = tested on: NCI-H358; assay: Induction of apoptosis in human NCI-H358 cells assessed as live cells at 1 uM incubated for 24 hrs by Alexa Fluor 488 annexin V/propidium iodide staining based assay (reference value: 87%); type: functional
[7] = tested on: NCI-H358; assay: Induction of apoptosis in human NCI-H358 cells assessed as early apoptotic cells at 1 uM incubated for 24 hrs by Alexa Fluor 488 annexin V/propidium iodide staining based assay (reference value: 3.05%); type: functional
[8] = tested on: NCI-H358; assay: Induction of apoptosis in human NCI-H358 cells assessed as late apoptotic cells at 1 uM incubated for 24 hrs by Alexa Fluor 488 annexin V/propidium iodide staining based assay (reference value: […]); type: functional
[9] = tested on: NCI-H358; assay: Induction of apoptosis in human NCI-H358 cells assessed as live cells at 5 uM incubated for 24 hrs by Alexa Fluor 488 annexin V/propidium iodide staining based assay (reference value: 87%); type: functional
[10] = tested on: NCI-H358; assay: Induction of apoptosis in human NCI-H358 cells assessed as necrotic cells at 10 uM incubated for 24 hrs by Alexa Fluor 488 annexin V/propidium iodide staining based assay (reference value: 0.699%); type: functional
[11] = tested on: A549; assay: Antitumor activity against human A549 cells xenografted in mouse assessed as average tumor volume at 5 mg/kg, iv administered for 9 days measured every other day (reference value: 100 mm3); type: functional; details: time 9 day
Summary of the method: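 Nude mice given ~1.5 million A549 cells subcutaneously. Once tumors reached ~40 mm3, groups of n = 6 received peptide at 1 or 5 mg/kg/day or PBS vehicle by tail-vein injection for 9 days. Tumor volume was tracked, and tumors were weighed at harvest.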

[12] = Toxicity in mouse xenografted with human A549 cells assessed as effect on body weight at 1 to 5 mg/kg, iv administered for 9 days; type: organism-based; details: in vivo, 216 h, dose 1-5 mg/kg, time 9 day
Summary of the method: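 About 1.5 million A549 cells given subcutaneously to nude mice. Dosing began once tumors reached ~40 mm3, with n = 6 per group. Mice received 1 or 5 mg/kg per day or vehicle (PBS) by tail-vein injection for 9 days. Body weight was monitored alongside tumor volume and weight at harvest.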

- Kd [1]: 57 µM
- Activity [2]: inactive
- Drug uptake [3]: Active
- Drug uptake [4]: Active
- Drug uptake [5]: Active
Compound: C[C@@H](NC(=O)[C@H](Cc1ccccc1)NC(=O)[C@@H](CCCNC(=N)N)NC(=O)[C@H](CCCN)NC(=O)[C@@H]1CNC(=O)c2cc3cc(c2)C(=O)N[C@H](Cc2ccc4ccccc4c2)C(=O)N[C@@H](CO)C(=O)N[C@@H](CC(N)=O)C(=O)N[C@H](Cc2ccc4ccccc4c2)C(=O)N[C@@H](c2ccccc2)C(=O)N[C@@H](CCCCNC3=O)C(=O)N[C@H](Cc2ccccc2)C(=O)N[C@@H](CCC(N)=O)C(=O)N[C@H](CCCNC(=N)N)C(=O)N[C@@H](CCCNC(=N)N)C(=O)N1)C(N)=O ([d2Nal]SN[d2Nal][Phg]K[dF]Q[dR]R[Dap][Orn][dR]F[dA]-NH2; linker N-6-11 via Trimesoyl)
- Activity [6]: 87.7%
- Activity [7]: 3.13%
- Activity [8]: 8.91%
- Activity [9]: 55.1%
- Activity [10]: 0.493%
- Activity [11]: 35 mm3
- Activity [12]: Non-Toxic
